# Experimental data: ChEMBL document CHEMBL4613249, “Serendipitous Discovery of Leucine and Methionine Depletion Agents during the Search for Polyamine Transport Inhibitors” (J Med Chem, 2020)
# Activity calls are given as the source filed them. The rule behind the calls is not given here.
# How the values were obtained:
# [1] = test system: L3.6pl; experiment: Effect on polyamine level in human L3.6PL cells assessed as decrease in intracellular spermidine level at 7 uM measured after 72 hrs in presence of amine oxidase suppressor aminoguanidine […] relative to control; assay type: functional; parameters: scale not given: the % may be the effect or the level left
# [2] = test system: CHO-K1; experiment: Cytotoxicity against CHOK1 cells assessed as effect on cell growth at < 7 uM measured after 48 hrs by MTS assay; assay type: cell-based, Cricetulus griseus; conditions: chinese hamster, cho-k1, 48 h
# [3] = biological target: Large neutral amino acids transporter small subunit 1 (Homo sapiens) (UniProt Q01650); experiment: Inhibition of LAT1-mediated [3H]-leucine uptake in human L3.6PL cells at 2 to 7 uM preincubated for 24 hrs at 37 degree C followed by HBBS addition and compound washout and subsequent compound dosing measured after 30 mins by scintillation counter method; assay type: cell-based
# Large neutral amino acids transporter small subunit 1 (Homo sapiens), sequence (Q01650 whole entry): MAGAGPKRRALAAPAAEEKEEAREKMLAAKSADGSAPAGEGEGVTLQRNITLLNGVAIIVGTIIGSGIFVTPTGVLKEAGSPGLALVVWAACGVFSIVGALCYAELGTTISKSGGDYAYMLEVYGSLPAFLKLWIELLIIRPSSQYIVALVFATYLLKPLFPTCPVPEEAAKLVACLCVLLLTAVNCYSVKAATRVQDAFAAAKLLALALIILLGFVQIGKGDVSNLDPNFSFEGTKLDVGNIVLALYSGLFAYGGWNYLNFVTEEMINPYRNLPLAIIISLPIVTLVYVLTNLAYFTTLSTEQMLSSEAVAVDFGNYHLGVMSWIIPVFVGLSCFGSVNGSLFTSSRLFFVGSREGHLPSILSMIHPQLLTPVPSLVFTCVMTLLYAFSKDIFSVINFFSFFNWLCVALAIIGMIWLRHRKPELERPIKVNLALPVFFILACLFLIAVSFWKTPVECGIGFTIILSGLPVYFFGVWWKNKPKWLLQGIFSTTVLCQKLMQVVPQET
# Outline: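 L3.6pl cells were preincubated 24 h at 37°C with compound, washed and placed in HBSS. Compound was then added back just before ³H-leucine, followed by a 30 min incubation at 37°C. After cold washes, radioactivity was counted and normalized to μg protein.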
# [4] = biological target: Large neutral amino acids transporter small subunit 1 (Homo sapiens) (UniProt Q01650); experiment: Induction of LAT1-mediated polyamine efflux in aminoguanidine pretreated human L3.6PL cells assessed as reduction in cell viability at 5 uM measured after 72 hrs in presence of spermidine by MTS assay; assay type: cell-based
# Outline: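 L3.6pl cells pre-incubated 24 h with 250 μM aminoguanidine. Then given increasing compound plus putrescine, spermidine or spermine, each fixed at 1 or 5 μM, for 72 h at 37°C. Growth by MTS relative to untreated control.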
# [5] = test system: L3.6pl; experiment: Effect on polyamine level in human L3.6PL cells assessed as change in putrescine level at 2 to 7 uM measured after 72 hrs in presence of amine oxidase suppressor aminoguanidine by LCMS analysis; assay type: functional, cell-based; conditions: in the assay text read “by N-dansylation and HPLC analysis” for “by LCMS analysis”
# Outline: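 L3.6pl cells, 50,000 cells/mL in 10 mL per Petri dish with 1 mM aminoguanidine, plated overnight. Dosed with compound at 2, 5 or 7 μM from PBS stocks, then 72 h at 37°C. Intracellular polyamines measured by N-dansylation and HPLC, in duplicate, as nmol/mg protein against a parallel untreated control.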
# [6] = biological target: Large neutral amino acids transporter small subunit 1 (Homo sapiens) (UniProt Q01650); experiment: Induction of LAT1-mediated polyamine efflux in human L3.6PL cells assessed as increase in [3H]leucine efflux at 60 uM measured after 30 mins at 37 degC by scintillation counting method; assay type: cell-based
# Outline: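 L3.6pl cells preloaded 5 min at 37°C with 3H-leucine and washed three times with cold HBSS. Compound (60 μM) given alone for 30 min at 37°C. Radioactivity of released 3H-leucine counted in the supernatant. Untreated and 100 μM unlabeled leucine lanes set the efflux range.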
# [7] = test system: L3.6pl; experiment: Effect on polyamine level in human L3.6PL cells assessed as phenylalanine level per mg protein in supernatant at 5 uM measured after 72 hrs in presence of amine oxidase suppressor aminoguanidine by LCMS analysis (reference value: 14299 +/- 7194 pmol/mg); assay type: functional
# [8] = test system: L3.6pl; experiment: Effect on polyamine level in human L3.6PL cells assessed as glutamic acid level per mg protein in supernatant at 5 uM measured after 72 hrs in presence of amine oxidase suppressor aminoguanidine by LCMS analysis (reference value: 23412 +/- 3983 pmol/mg)
# [9] = biological target: Large neutral amino acids transporter small subunit 1 (Homo sapiens) (UniProt Q01650); experiment: Inhibition of LAT1-mediated amino acid transport in human L3.6PL cells assessed as reduction in intracellular leucine level by measuring leucine level per mg protein in cell lysate at 7 uM measured after 72 hrs by LCMS analysis (reference value: 232 +/- 10 pmol/mg); assay type: cell-based
# Outline: (§1)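 L3.6pl cells (50,000 cells/mL, 10 mL, 1 mM aminoguanidine) were seeded in poly-lysine-treated 9 cm dishes and incubated overnight at 37°C. They were then dosed with compound at 2, 5 or 7 μM from PBS stocks (2, 5, 7 mM) and incubated 72 h. Runs were done in triplicate, with amino acid levels per mg protein.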
# [10] = biological target: Large neutral amino acids transporter small subunit 1 (Homo sapiens) (UniProt Q01650); experiment: Inhibition of LAT1-mediated amino acid transport in human L3.6PL cells assessed as reduction in intracellular methionine level by measuring methionine level per mg protein in cell lysate at 5 uM measured after 72 hrs by LCMS analysis (reference value: 167 +/- 67 pmol/mg); assay type: cell-based; outline: as §1
# [11] = biological target: Large neutral amino acids transporter small subunit 1 (Homo sapiens) (UniProt Q01650); experiment: Inhibition of LAT1-mediated [3H]-leucine uptake in human L3.6PL cells measured after 2 mins by scintillation counting analysis; assay type: cell-based
# [12] = test system: CHO-K1; experiment: Inhibition of polyamine transporter in DFMO-treated CHOK1 cells assessed as prevention of spermidine entry into cells by measuring rescue of DFMO-induced reduction in cell growth at 1 to 6 uM measured after 48 hrs in presence of amine oxidase suppressor aminoguanidine by MTS assay; assay type: cell-based; conditions: Cricetulus griseus
# Outline: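 CHO K1 cells (1000 cells/well) were pre-incubated 24 h with 1 mM aminoguanidine. They were then given fixed DFMO (4.2 mM) and spermidine (1 μM) plus increasing compound doses for 48 h at 37°C. EC50 is the concentration bringing MTS relative growth halfway between the DFMO+Spd and DFMO-only controls. Runs were done twice in triplicate, with SD.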
# [13] = biological target: Large neutral amino acids transporter small subunit 1 (Homo sapiens) (UniProt Q01650); experiment: Inhibition of LAT1-mediated amino acid transport in human L3.6PL cells assessed as reduction in intracellular methionine level by measuring methionine level per mg protein in cell lysate at 2 uM measured after 72 hrs by LCMS analysis (reference value: 167 +/- 67 pmol/mg); assay type: cell-based; outline: as §1
# [14] = test system: L3.6pl; experiment: Effect on polyamine level in human L3.6PL cells assessed as spermine level per mg protein in supernatant at 2 uM measured after 72 hrs in presence of amine oxidase suppressor aminoguanidine by LCMS analysis (reference value: 6152 +/- 5596 pmol/mg); assay type: functional
# [15] = test system: L3.6pl; experiment: Effect on polyamine level in human L3.6PL cells assessed as arginine level per mg protein in supernatant at 2 uM measured after 72 hrs in presence of amine oxidase suppressor aminoguanidine by LCMS analysis (reference value: 22121 +/- 10585 pmol/mg); assay type: functional
# [16] = test system: L3.6pl; experiment: Effect on polyamine level in human L3.6PL cells assessed as methionine level human L3.6PL cells assessed per mg protein in supernatant at 2 uM pretreated with aminoguanidine for 24 hrs followed by compound treatment after 72 hrs by LCMS analysis (reference value: 22834 +/- 1984 pmol/mg); assay type: functional
# [17] = test system: CHO-MG; experiment: Cytotoxicity against CHO-MG cells assessed as reduction in cell viability after 48 hrs by MTS assay; assay type: cell-based; conditions: Cricetulus griseus
# Outline: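 Cells in RPMI 1640 with 10% FBS, 1% penicillin/streptomycin, 37°C, 5% CO2, with aminoguanidine (1 mM for CHO K1 and CHO-MG, 250 μM for L3.6pl). Plated overnight at 1000 cells/well (CHO lines) or 500 cells/well (L3.6pl). Compound in PBS added, 48 h exposure. Growth read as MTS formazan absorbance at 490 nm. IC50 is the dose giving 50% relative growth versus untreated control. Run twice in triplicate.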
# [18] = test system: CHO-K1; experiment: Induction of polyamine efflux in aminoguanidine pretreated CHOK1 cells assessed as reduction in cell viability measured after 72 hrs in presence of putrescine by MTS assay; assay type: ADME, cell-based, Cricetulus griseus; conditions: chinese hamster, cho-k1, 72 h
# [19] = test system: L3.6pl; experiment: Effect on polyamine level in human L3.6PL cells assessed as acetyl spermine level per mg protein in supernatant at 2 uM measured after 72 hrs in presence of amine oxidase suppressor aminoguanidine by LCMS analysis (reference value: 77 +/- 43 pmol/mg); assay type: functional
compound,measurement,setting,value
CC(C)CCN1CCN([C@@H](CNCc2ccccc2)CC2CCCCC2)C[C@@H]1CC(C)C,Activity,[1],50%
same,Activity,[2],Non-Toxic
same,inhibition,[3],inactive
same,Activity,[4],Active
same,Activity,[5],inactive
same,Activity,[6],Active
same,Activity,[7],160462 pmol/mg
same,Activity,[8],34033 pmol/mg
same,Activity,[9],77 pmol/mg
same,Activity,[10],41 pmol/mg
same,inhibition,[11],inactive
same,inhibition,[12],inactive
same,Activity,[13],226 pmol/mg
same,Activity,[14],2532 pmol/mg
same,Activity,[15],18396 pmol/mg
same,Activity,[16],17686 pmol/mg
same,IC50,[17],8.93 µM
same,Activity,[18],Active
same,Activity,[19],49 pmol/mg
